# In ChEMBL document CHEMBL5036319, “Discovery of Novel Benzothiazepinones as Irreversible Covalent Glycogen Synthase Kinase 3β Inhibitors for the Treatment of Acute Promyelocytic Leukemia” (J Med Chem, 2021):
# Active and inactive are the calls of the source. The rule behind the calls is not given here.
# Experiments:
# [1] = Induction in caspase-mediated apoptosis in human NB-4 cells assessed as early apoptotic cells at 12.5 uM incubated for 24 hrs in presence of Z-VAD-FMK by Annexin V-FITC/propidium iodide staining based flow cytometry analysis (reference value: 1.84%); type: functional
# [2] = Induction in caspase-mediated apoptosis in human NB4-DR1 cells assessed as early apoptosis cells at 25 uM incubated for 24 hrs in presence of Z-VAD-FMK by Annexin V-FITC/propidium iodide staining based flow cytometry analysis (reference value: 0.875%); type: functional
# [3] = Induction in caspase-mediated apoptosis in human NB4-DR1 cells assessed as necrotic cells at 50 uM incubated for 24 hrs by Annexin V-FITC/propidium iodide staining based flow cytometry analysis (reference value: 0.19%); type: functional
# [4] = Induction in caspase-mediated apoptosis in human NB-4 cells assessed as viable cells at 12.5 uM incubated for 24 hrs in presence of Z-VAD-FMK by Annexin V-FITC/propidium iodide staining based flow cytometry analysis (reference value: 96.8%); type: functional; conditions: read-out: Activity
# HL-60 = test: Cytotoxicity against human HL-60 cells assessed as reduction in cell viability measured after 24 hrs by CCK-8 assay; type: functional, cell-based; conditions: HL-60, 24 h
# How it was run: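 Cells were grown in RPMI-1640 or high-glucose DMEM with 10% FBS at 37 °C, 5% CO2, and seeded at 3 × 10^4 cells/well. Exposure was 24 h across serial concentrations (0−1000 μM in the screen). […] Three independent experiments, mean ± SEM.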
# [5] = Terminal half life in ICR mouse at 15 mg/kg, ip administered as single dose measured upto 8 hrs by LC-MS/MS analysis; type: ADME, organism-based; conditions: in vivo
# How it was run: (§1)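 Male ICR mice (30 g) received a single 15 mg/kg i.p. bolus in corn oil. Orbital blood went into K3EDTA tubes at 0.08–8 h, three animals per time point (composite profile). Plasma was protein-precipitated with acetonitrile and analysed by LC–MS/MS; non-compartmental analysis.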
# [6] = Induction in caspase-mediated apoptosis in human NB-4 cells assessed as late apoptotic cells at 25 uM incubated for 24 hrs in presence of Z-VAD-FMK by Annexin V-FITC/propidium iodide staining based flow cytometry analysis (reference value: 1.15%); type: functional
# [7] = Induction in caspase-mediated apoptosis in human NB4-DR1 cells assessed as viable cells at 12.5 uM incubated for 24 hrs in presence of Z-VAD-FMK by Annexin V-FITC/propidium iodide staining based flow cytometry analysis (reference value: 96.4%); type: functional; conditions: read-out: Activity
# [8] = Cytotoxicity against human L02 cells assessed as cell viability at 0 to 50 uM incubated for 24 hrs by CCK-8 assay relative to control; type: cell-based; conditions: dose 0-50 µM, read-out: Activity
# How it was run: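 HUVEC and LO2 normal cells were cultured in RPMI-1640 or DMEM with 10% FBS at 37 °C, 5% CO2, and seeded at 3 × 10^4 cells/well. They were exposed for 24 h to graded concentrations. CCK-8 incubation was 3 h at 37 °C, with A450 read and viability expressed versus untreated control. Three independent experiments, mean ± SEM.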
# [9] = Induction in caspase-mediated apoptosis in human NB-4 cells assessed as early apoptotic cells at 12.5 uM incubated for 24 hrs by Annexin V-FITC/propidium iodide staining based flow cytometry analysis (reference value: 2.02%); type: functional
# [10] = Induction in caspase-mediated apoptosis in human NB-4 cells assessed as late apoptotic cells at 50 uM incubated for 24 hrs by Annexin V-FITC/propidium iodide staining based flow cytometry analysis (reference value: 1.06%); type: functional
# NB-4 = test: Effect on glycogen synthase phosphorylation in human NB-4 cells assessed as reduction in ratio of p-GS to GS measured after 24 hrs by Western blot analysis; type: functional, cell-based
# How it was run: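 NB4 and NB4-R1 cells were treated 24 h at several concentrations and lysed in RIPA. Equal protein was immunoblotted for phospho-glycogen synthase (Ser641), total GS and β-actin, with ECL detection. Band densities were quantified as the p-GS/GS ratio. n = 3, mean ± SEM.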
# [11] = Tmax in ICR mouse at 15 mg/kg, ip administered as single dose measured upto 8 hrs by LC-MS/MS analysis; type: ADME, organism-based; conditions: in vivo; how it was run: as §1
# [12] = Induction in caspase-mediated apoptosis in human NB-4 cells assessed as late apoptotic cells at 100 uM incubated for 24 hrs in presence of Z-VAD-FMK by Annexin V-FITC/propidium iodide staining based flow cytometry analysis (reference value: 1.15%); type: functional
# [13] = Induction in caspase-mediated apoptosis in human NB-4 cells assessed as necrotic cells at 50 uM incubated for 24 hrs in presence of Z-VAD-FMK by Annexin V-FITC/propidium iodide staining based flow cytometry analysis (reference value: 0.167%); type: functional
# [14] = Induction in caspase-mediated apoptosis in human NB4-DR1 cells assessed as viable cells at 50 uM incubated for 24 hrs by Annexin V-FITC/propidium iodide staining based flow cytometry analysis (reference value: 96.9%); type: functional; conditions: read-out: Activity
# [15] = Induction in caspase-mediated apoptosis in human NB-4 cells assessed as late apoptotic cells at 12.5 uM incubated for 24 hrs by Annexin V-FITC/propidium iodide staining based flow cytometry analysis (reference value: 1.06%); type: functional
# [16] = Induction in caspase-mediated apoptosis in human NB4-DR1 cells assessed as necrotic cells at 25 uM incubated for 24 hrs by Annexin V-FITC/propidium iodide staining based flow cytometry analysis (reference value: 0.19%); type: functional
# [17] = Toxicity in BALB/c mouse xenografted with human NB-4 cells assessed as body weight loss at 15 mg/kg/day, ip administered for 2 weeks; type: organism-based; conditions: in vivo, 336 h
# How it was run: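 Female Balb/c nude mice (4 weeks old) injected subcutaneously in the right flank with 2 × 10^6 NB4 cells. At about 0.5 cm tumour diameter, mice were randomised (n = 5). Dosing was 15 mg/kg/d i.p. in corn oil, or corn-oil vehicle, daily for 2 weeks, with body weight recorded throughout; mean ± SEM.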
# [18] = Induction in caspase-mediated apoptosis in human NB4-DR1 cells assessed as late apoptotic cells at 100 uM incubated for 24 hrs in presence of Z-VAD-FMK by Annexin V-FITC/propidium iodide staining based flow cytometry analysis (reference value: 2.54%); type: functional
# [19] = Induction in caspase-mediated apoptosis in human NB4-DR1 cells assessed as necrotic cells at 100 uM incubated for 24 hrs by Annexin V-FITC/propidium iodide staining based flow cytometry analysis (reference value: 0.19%); type: functional
# [20] = Induction in caspase-mediated apoptosis in human NB-4 cells assessed as viable cells at 25 uM incubated for 24 hrs by Annexin V-FITC/propidium iodide staining based flow cytometry analysis (reference value: 96.6%); type: functional; conditions: read-out: Activity
# [21] = biological target: Glycogen synthase kinase-3 alpha (Homo sapiens) (UniProt P49840); test: Inhibition of recombinant human GSK-3alpha at 100 uM by mobility shift assay relative to control
# [22] = Induction in caspase-mediated apoptosis in human NB4-DR1 cells assessed as late apoptotic cells at 12.5 uM incubated for 24 hrs in presence of Z-VAD-FMK by Annexin V-FITC/propidium iodide staining based flow cytometry analysis (reference value: 2.54%); type: functional
# Sequence of Glycogen synthase kinase-3 alpha (Homo sapiens) (P49840 2-483 limits assumed): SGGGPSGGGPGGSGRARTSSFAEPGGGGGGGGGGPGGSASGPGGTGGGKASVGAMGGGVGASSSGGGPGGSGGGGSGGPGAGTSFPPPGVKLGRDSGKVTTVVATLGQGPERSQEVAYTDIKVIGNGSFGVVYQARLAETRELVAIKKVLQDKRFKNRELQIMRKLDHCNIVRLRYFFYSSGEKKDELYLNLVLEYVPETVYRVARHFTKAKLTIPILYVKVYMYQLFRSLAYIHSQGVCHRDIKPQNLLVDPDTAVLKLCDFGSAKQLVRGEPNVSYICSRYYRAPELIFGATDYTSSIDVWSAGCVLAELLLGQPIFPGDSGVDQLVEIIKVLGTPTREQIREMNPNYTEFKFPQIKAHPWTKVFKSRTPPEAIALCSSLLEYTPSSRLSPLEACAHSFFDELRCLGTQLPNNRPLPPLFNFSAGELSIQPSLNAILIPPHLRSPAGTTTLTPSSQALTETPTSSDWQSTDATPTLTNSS
smiles,measurement,setting,value
C=CC(=O)N1C(=O)CC(c2ccc(F)cc2)Sc2ccccc21 (centres undefined),Activity,[1],4.58%
same,Activity,[2],1.04%
same,Activity,[3],2.29%
same,viability at 12.5 µM,[4],86.4%
same,IC50,HL-60,86.3 µM
same,beta t1/2,[5],14.2 h
same,Activity,[6],11.2%
same,viability at 12.5 µM,[7],96.1%
same,"viability at 24 h, up to 50 µM",[8],> 80%
same,Activity,[9],8.87%
same,Activity,[10],74%
same,Activity,NB-4,Active
same,Tmax,[11],1 h
same,Activity,[12],19.6%
same,Activity,[13],1.52%
same,viability at 50 µM,[14],79.7%
same,Activity,[15],8.04%
same,Activity,[16],1.32%
same,Activity,[17],Toxic
same,Activity,[18],14.2%
same,Activity,[19],6.32%
same,viability at 25 µM,[20],36.4%
same,inhibition,[21],87.3%
same,Activity,[22],2.74%
